In brackets after ≈: the same amount, converted by molar mass.

One assay relates to Saccharomyces cerevisiae. The assay can be described thus: Antifungal activity against Saccharomyces cerevisiae after 48 hrs by NCCLS M27A method. In kind it is functional. A digest of the protocol:
(§1)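 Yeast-like strain grown on SD agar at 30 °C. One colony cultured overnight in SD broth at 30 °C to OD600 0.6–0.9, then diluted 1:5000 in SD broth. Broth microdilution from 20 mg/mL stocks in 95% EtOH, with 4-fold serial dilution and a no-compound negative column. Incubated 30 °C, 48 h. MIC is the lowest concentration giving ≥80% growth reduction.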

The test system of assay [1] is Candida albicans. The assay is described as follows: Antifungal activity against wild type Candida albicans Al-1 after 48 hrs by NCCLS M27A method. It counts as functional. A digest of the protocol: as §1
Assay [2] deals with Candida albicans. The assay is described as follows: Antifungal activity against azole-resistant Candida albicans D10 after 48 hrs by NCCLS M27A method. In kind it is functional. A digest of the protocol:
as §1

The test system of assay [3] is Candida albicans. The assay can be described thus: Antifungal activity against azole-resistant Candida albicans CN1A after 48 hrs by NCCLS M27A method. It counts as functional. A digest of the protocol: as §1
The test system of another assay is Cryptococcus neoformans. The assay is described as follows: Antifungal activity against Cryptococcus neoformans after 48 hrs by NCCLS M27A method. It counts as functional. The procedure, abridged: as §1
For another assay, the system named is Scheffersomyces shehatae. The assay is described as follows: Antifungal activity against Candida shehatae after 48 hrs by NCCLS M27A method. It counts as functional. The procedure, abridged: as §1
For another assay, the system named is Scedosporium boydii. The assay is described as follows: Antifungal activity against Pseudallescheria boydii after 48 hrs by NCCLS M27A method. It counts as functional. The procedure, abridged: (§2)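 Filamentous fungi grown on Sabouraud dextrose (SD) agar at 30 °C. Hyphae-containing agar block blended in SD broth, then diluted 1:5000 in SD broth. Broth microdilution in SD broth from 20 mg/mL stocks in 95% EtOH, with 4-fold serial dilution and a no-compound negative column. Incubated 30 °C, 48 h. MIC is the lowest concentration giving ≥80% growth reduction.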

The test system of another assay is Alternaria alternata. The assay is described as follows: Antifungal activity against Alternaria alternata after 48 hrs by NCCLS M27A method. It counts as functional. The procedure, abridged: as §2
Assay [4] deals with Candida albicans. The assay can be described thus: Antifungal activity against wild type Candida albicans Al-1 in presence of dillapiol. In kind it is functional. A digest of the protocol:
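Synergy run by a similar broth-microdilution MIC method in C. albicans Al-1. One-row 2-fold serial dilution starting at 1000 µg/mL, testing compound alone, dillapiol alone, and compound plus dillapiol (1:5). FIC is the MIC in combination divided by the MIC alone. FICI is the dillapiol FIC plus the compound FIC.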

The test system of assay [5] is Candida albicans. The assay can be described thus: Potentiation of drimane-type sesquiterpene-induced antifungal activity against wild type Candida albicans Al-1 assessed as fractional inhibition concentration index. In kind it is functional. A digest of the protocol: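 Broth microdilution in Sabouraud dextrose broth against C. albicans Al-1 (wild type), incubated at 30 °C for 48 h. Each sesquiterpene was tested alone, dillapiol alone, and the two combined at 1:5. A one-row 2-fold serial dilution started at 1000 µg/mL. MIC was the lowest concentration giving ≥80% growth reduction. FICI = FIC of dillapiol + FIC of compound, where FIC = MIC in combination / MIC alone.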

The test system of another assay is Exophiala dermatitidis. The assay can be described thus: Antifungal activity against yeast-like Wangiella dermatitidis after 48 hrs by NCCLS M27A method.

Consider `COc1ccc2cc3[n+](cc2c1OC)CCc1cc2c(cc1-3)OCO2.[Cl-]` [BERBERINE CHLORIDE], for which the minimal inhibitory concentration (MIC) in the assay on Saccharomyces cerevisiae amounted to 78.1 µg/mL; against Candida albicans [1], 31.3 µg/mL; in the assay on Candida albicans [2], 31.3 µg/mL; against Candida albicans [3] it was 15.6 µg/mL; in the assay with Cryptococcus neoformans it was 31.3 µg/mL; against Scheffersomyces shehatae it was 7.8 µg/mL. For the same compound, the minimal inhibitory concentration (MIC) is 62.5 µg/mL in the assay with Scedosporium boydii, 125 µg/mL against Alternaria alternata, 15.6 µg/mL in the assay with Candida albicans [4] and 31.3 µg/mL against Exophiala dermatitidis. In addition, the “fractional inhibitory concentration index (FICI)” value in the assay on Candida albicans [5] amounted to 0.5.

On to `CC(=O)O[C@@H]1C=C(C=O)[C@](O)(C=O)[C@@]2(C)CCCC(C)(C)[C@H]12` [CINNAMODIAL], for which the MIC against Saccharomyces cerevisiae was determined as 31.3 µg/mL (≈ 102 µM); with Candida albicans [1] it was 62.5 µg/mL (≈ 203 µM); with Candida albicans [2], 15.6 µg/mL (≈ 50.6 µM); in the assay with Candida albicans [3], 62.5 µg/mL (≈ 203 µM); in the assay on Cryptococcus neoformans, 31.3 µg/mL (≈ 102 µM); against Scheffersomyces shehatae, 31.3 µg/mL (≈ 102 µM). Also, the MIC against Scedosporium boydii was determined as 125 µg/mL (≈ 405 µM); with Alternaria alternata, 3.9 µg/mL (≈ 12.6 µM); in the assay with Candida albicans [4], 15.6 µg/mL; in the assay on Exophiala dermatitidis, 15.6 µg/mL (≈ 50.6 µM). Moreover, the “fractional inhibitory concentration index (FICI)” value with Candida albicans [5] was 0.3.

For `CC(=O)O[C@@H]1C=C2C(=O)OC[C@]2(O)[C@@]2(C)CCCC(C)(C)[C@H]12` [CINNAMOSMOLIDE], the MIC was 1250 µg/mL (≈ 4050 µM) against Saccharomyces cerevisiae; 1250 µg/mL (≈ 4050 µM) in the assay with Candida albicans [1]; 156 µg/mL (≈ 506 µM) against Candida albicans [2]; 23.4 µg/mL (≈ 75.9 µM) in the assay with Candida albicans [3]; 625 µg/mL (≈ 2030 µM) against Cryptococcus neoformans; 625 µg/mL (≈ 2030 µM) in the assay with Scheffersomyces shehatae. In addition, the minimal inhibitory concentration (MIC) turned out to be 78.1 µg/mL (≈ 253 µM) against Scedosporium boydii and 313 µg/mL (≈ 1020 µM) in the assay on Exophiala dermatitidis.

The compound `C=CCc1cc2c(c(OC)c1OC)OCO2` [DILLAPIOLE] yielded a minimum inhibitory concentration (MIC) in the assay with Candida albicans [1] of 500 µg/mL (≈ 2250 µM).

As for `CC(=O)N1CCN(c2ccc(OCC3COC(Cn4ccnc4)(c4ccc(Cl)cc4Cl)O3)cc2)CC1` (centres undefined) [KETOCONAZOLE], the minimum inhibitory concentration (MIC) in the assay on Saccharomyces cerevisiae stood at 1.2 µg/mL (≈ 2.26 µM); against Candida albicans [1] it was 0.4 µg/mL (≈ 0.753 µM); in the assay on Candida albicans [2], 93.8 µg/mL (≈ 177 µM); against Candida albicans [3] it was 93.8 µg/mL (≈ 177 µM); against Cryptococcus neoformans, 0.04 µg/mL (≈ 0.0753 µM); in the assay with Scedosporium boydii, 93.8 µg/mL (≈ 177 µM). This compound also yielded an MIC against Exophiala dermatitidis of 31.3 µg/mL (≈ 58.9 µM).

For the compound `CC1(C)CCC[C@@]2(C)[C@H]1[C@@H](O)C=C(C=O)[C@]2(O)C=O` [MUKAADIAL], the MIC turned out to be 1000 µg/mL (≈ 3750 µM) in the assay with Candida albicans [1] and 250 µg/mL in the assay with Candida albicans [4]. Besides, the “fractional inhibitory concentration index (FICI)” value in the assay with Candida albicans [5] stood at 0.8.

As to `CC(=O)O[C@H]1C=C(C=O)[C@](O)(C=O)[C@@]2(C)[C@H](OC(C)=O)CCC(C)(C)[C@H]12` [PARRITADIAL], the MIC in the assay with Candida albicans [1] was 1000 µg/mL (≈ 2730 µM); in the assay with Candida albicans [4] it was 250 µg/mL. Also, in the assay on Candida albicans [5], the “fractional inhibitory concentration index (FICI)” value came out at 1.5.

What is called MIC is the lowest concentration that inhibits growth of the organism.

These data come from ChEMBL document CHEMBL1142598, “Phytochemistry and antifungal properties of the newly discovered tree Pleodendron costaricense” (2006).
